Measurements reported in ChEMBL document CHEMBL1156767, “Indol-3-ylcycloalkyl ketones: effects of N1 substituted indole side chain variations on CB(2) cannabinoid receptor activity” (J Med Chem, 2010).

Columns and labels:
Cannabinoid receptor 2 [1] = target: T1, Cannabinoid receptor 2 (Homo sapiens, UniProt P34972); experiment: Displacement of [3H]CP-55940 from human recombinant CB2 receptor expressed in HEK293 cells; type: cell-based
Cannabinoid receptor 2 [2] = target: T1, Cannabinoid receptor 2; experiment: Agonist activity at human recombinant CB2 receptor expressed in HEK293 cells coexpressing Galphaq/o5 assessed as calcium mobilization by FLIPR assay; type: functional, cell-based
How it was run: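 HEK cells stably coexpressing human CB2 and chimeric Gαq/o5 were seeded at 75 000 cells/well the day before and loaded with no-wash calcium dye. Mean ± SEM, ≥3 experiments in duplicate.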

Cannabinoid receptor 2 [3] = target: T1, Cannabinoid receptor 2; experiment: Agonist activity at human recombinant CB2 receptor expressed in HEK293 cells coexpressing Galphaq/o5 assessed as calcium mobilization by FLIPR assay relative to CP-55940; type: functional, cell-based
How it was run: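 HEK cells stably coexpressing human CB2 and chimeric Gαq/o5 were seeded at 75 000 cells/well the day before and loaded with no-wash calcium dye. […] Mean ± SEM, ≥3 experiments in duplicate.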

Homo sapiens = species: Homo sapiens; experiment: Selectivity ratio of Ki for human recombinant CB1 receptor to Ki for human recombinant CB2 receptor
How it was run: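 Membranes were from HEK cells stably expressing human CB2 and CHO cells stably expressing human CB1. Competition was run against 0.5 nM [3H]CP-55,940 in 50 mM Tris-HCl pH 7.4, 2.5 mM EDTA, 5 mM MgCl2, 0.05% fatty-acid-free BSA, for 90 min at 30 °C, then filtered. Nonspecific binding was set with 10 μM unlabeled CP-55,940. Ki came from one-site fits. Mean ± SEM, ≥3 experiments in duplicate.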

Cannabinoid receptor 1 = Cannabinoid receptor 1 (Homo sapiens, UniProt P21554); experiment: Displacement of [3H]CP-55940 from human recombinant CB1 receptor expressed in CHO cells; type: cell-based; conditions: read-out: Ki
Chain of Cannabinoid receptor 1 (P21554 whole entry): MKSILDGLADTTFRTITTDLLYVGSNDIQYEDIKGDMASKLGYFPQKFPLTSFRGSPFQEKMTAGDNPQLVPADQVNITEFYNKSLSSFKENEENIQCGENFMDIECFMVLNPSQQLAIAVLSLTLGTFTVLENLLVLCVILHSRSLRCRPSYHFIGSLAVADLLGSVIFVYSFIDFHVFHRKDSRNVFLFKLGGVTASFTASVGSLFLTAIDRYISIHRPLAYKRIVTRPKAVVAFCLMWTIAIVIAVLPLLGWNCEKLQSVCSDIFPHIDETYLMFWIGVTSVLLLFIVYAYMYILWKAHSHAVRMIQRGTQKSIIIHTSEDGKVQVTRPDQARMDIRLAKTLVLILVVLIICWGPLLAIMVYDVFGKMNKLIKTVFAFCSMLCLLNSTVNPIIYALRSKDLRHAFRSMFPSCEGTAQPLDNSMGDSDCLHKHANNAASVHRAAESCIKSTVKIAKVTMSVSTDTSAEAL

T1 sequence (P34972 whole entry): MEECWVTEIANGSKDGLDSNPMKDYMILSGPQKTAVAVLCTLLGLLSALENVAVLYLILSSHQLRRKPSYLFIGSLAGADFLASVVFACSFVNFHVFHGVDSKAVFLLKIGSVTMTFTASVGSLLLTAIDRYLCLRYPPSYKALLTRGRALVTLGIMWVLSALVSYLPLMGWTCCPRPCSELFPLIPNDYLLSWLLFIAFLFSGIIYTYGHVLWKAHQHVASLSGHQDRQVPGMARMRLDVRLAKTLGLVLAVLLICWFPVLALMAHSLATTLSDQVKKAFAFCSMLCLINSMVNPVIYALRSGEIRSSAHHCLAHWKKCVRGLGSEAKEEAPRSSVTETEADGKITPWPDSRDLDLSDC

| SMILES | Ki (Cannabinoid receptor 2 [1]; read-out: Ki) [nM] | EC50 (Cannabinoid receptor 2 [2]) [nM] | Activity (Cannabinoid receptor 2 [3]) [%] | Ratio Ki (Homo sapiens) | Ki (Cannabinoid receptor 1) [nM] | Ki (Cannabinoid receptor 2 [1]; read-out: pKi (converted)) [nM] | pKi (Cannabinoid receptor 2 [1]; hek293) | Ki (Cannabinoid receptor 2 [1]; hek293, read-out: Ki) [nM] |
| --- | --- | --- | --- | --- | --- | --- | --- | --- |
| CC1(C)C(C(=O)c2cn(CCc3cccs3)c3ccccc23)C1(C)C | 2.8 | 96 | 86 | 250 | 700 | – | – | – |
| CC1(C)C(C(=O)c2cn(CCN3CCCC3=O)c3ccccc23)C1(C)C | 55 | 55 | 97 | > 182 | > 10000 | 53.7 | – | – |
| CC1(C)C(C(=O)c2cn(C[C@H]3CCCO3)c3ccccc23)C1(C)C | 3.8 | 11 | 99 | 189 | 720 | – | – | – |
| CC1(C)C(C(=O)c2cn(CCN3CCCC3)c3ccccc23)C1(C)C | 5.8 | 70 | 84 | > 1720 | > 10000 | – | – | – |
| CC1(C)C(C(=O)c2cn(CCCO)c3ccccc23)C1(C)C | 2.1 | 27 | 140 | 1050 | 2200 | – | – | – |
| CC1(C)C(C(=O)c2cn(CCN3C(=O)CCC3=O)c3ccccc23)C1(C)C | 170 | 77 | 34 | > 59 | > 10000 | – | – | – |
| O=C(c1cn(CC2CCOCC2)c2ccccc12)[C@@H]1CC12CCCCC2 | 2.6 | 14 | 86 | 24 | 62 | – | – | – |
| O=C(c1cn(CC2CCOCC2)c2ccccc12)C12CC3CC(CC(C3)O1)C2 | 5.9 | 8 | 97 | 91 | 538 | – | – | – |
| CC1(C)C(C(=O)c2cn(CCCCCO)c3ccccc23)C1(C)C | 0.71 | 11 | 79 | 958 | 680 | – | – | – |
| CC(C)[C@H]1CC[C@H](C(=O)c2cn(CCN3CCOCC3)c3ccccc23)CC1 | 190 | > 10000 | – | > 53 | > 10000 | – | – | – |
| CN1CCCCC1Cn1cc(C(=O)c2cc([N+](=O)[O-])ccc2I)c2ccccc21 (stereo not drawn) | – | – | – | 110 | – | – | 7.94 | – |
| Cc1ncsc1CCn1cc(C(=O)C2C(C)(C)C2(C)C)c2ccccc21 | 18 | 49 | 49 | 111 | 2000 | – | – | – |
| CSCCCCn1cc(C(=O)C2C(C)(C)C2(C)C)c2ccccc21 | 0.4 | 22 | 74 | 98 | 39 | – | – | – |
| CC1(C)C(C(=O)c2cn(CCC3CCOCC3)c3ccccc23)C1(C)C | 2.8 | 15 | 90 | 33 | 92 | – | – | – |
| CC1(C)C(C(=O)c2cn(CCc3ccccn3)c3ccccc23)C1(C)C | 68 | 542 | 59 | 28 | 1900 | – | – | – |
| CC1(C)C(C(=O)c2cn(CCC3CCNCC3)c3ccccc23)C1(C)C | > 1000 | – | – | – | > 10000 | – | < 6 | – |
| O=C(c1cn(CCN2CCOCC2)c2ccccc12)C1CCCCCC1 | 11 | 31 | 48 | 33 | 362 | – | – | – |
| CCCCn1cc(C(=O)C2C(C)(C)C2(C)C)c2ccccc21 | 2 | 5 | 102 | 46 | 91 | – | – | – |
| CC1(C)C(C(=O)c2cn(CCO)c3ccccc23)C1(C)C | 56 | 440 | 85 | > 179 | > 10000 | – | – | – |
| O=C(c1cn(CC2CCOCC2)c2ccccc12)C12CC3CC(CC1C3)C2 | 2.1 | 7 | 93 | 35 | 73 | – | – | – |
| CC(=O)CCCCn1cc(C(=O)C2C(C)(C)C2(C)C)c2ccccc21 | 0.99 | 6 | 89 | 384 | 380 | – | – | – |
| CC1(C)C(C(=O)c2cn(CCn3cccc3)c3ccccc23)C1(C)C | 1.8 | 54 | 97 | 172 | 310 | – | – | – |
| CC1(C)C(C(=O)c2cn(C[C@@H]3CCCO3)c3ccccc23)C1(C)C | 3.3 | 14 | 117 | 67 | 220 | – | – | – |
| CC1(C)C(C(=O)c2cn(CCC(=O)O)c3ccccc23)C1(C)C | > 1000 | – | – | – | > 10000 | – | < 6 | – |
| CN1CCN(CCn2cc(C(=O)C3C(C)(C)C3(C)C)c3ccccc32)CC1 | > 1000 | – | – | – | 2150 | – | < 6 | – |

| SMILES | Ki (Cannabinoid receptor 2 [1]; read-out: Ki) [nM] | EC50 (Cannabinoid receptor 2 [2]) [nM] | Activity (Cannabinoid receptor 2 [3]) [%] | Ratio Ki (Homo sapiens) | Ki (Cannabinoid receptor 1) [nM] | Ki (Cannabinoid receptor 2 [1]; read-out: pKi (converted)) [nM] | pKi (Cannabinoid receptor 2 [1]; hek293) | Ki (Cannabinoid receptor 2 [1]; hek293, read-out: Ki) [nM] |
| --- | --- | --- | --- | --- | --- | --- | --- | --- |
| COCCCn1cc(C(=O)C2C(C)(C)C2(C)C)c2ccccc21 | 1.3 | 26 | 108 | 508 | 660 | – | – | – |
| CC1(C(=O)c2cn(CC3CCOCC3)c3ccccc23)CC1(Cl)Cl (stereo not drawn) | 181 | 782 | 32 | 19 | 3360 | – | – | – |
| CC1(C)C(C(=O)c2cn(C(=O)CC3CCOCC3)c3ccccc23)C1(C)C | > 1000 | – | – | – | > 10000 | – | < 6 | – |
| CC1(C)C(C(=O)c2cn(CCN3CCNCC3)c3ccccc23)C1(C)C | > 1000 | 2200 | 30 | – | > 10000 | – | < 6 | – |
| COCCn1cc(C(=O)C2C(C)(C)C2(C)C)c2ccccc21 | 3.1 | 14 | 117 | 229 | 710 | – | – | – |
| CN1CCCCC1Cn1cc(C(=O)C2C(C)(C)C2(C)C)c2ccccc21 (stereo not drawn) | 0.48 | 628 | 48 | 11 | 5.5 | – | – | – |
| CC1(C)C(C(=O)c2cn(CC3CCOC3)c3ccccc23)C1(C)C (stereo not drawn) | 0.14 | 6 | 102 | 4500 | 630 | 0.49 | – | – |
| CCCCCn1cc(C(=O)C2C(C)(C)C2(C)C)c2ccccc21 | 1.8 | 29 | 93 | 83 | 150 | – | – | – |
| O=C(c1cn(CCN2CCOCC2)c2ccccc12)C1CCCCC1 | 138 | 86 | 44 | 12 | 1630 | – | – | – |
| O=C(c1cn(CC2CCOCC2)c2ccccc12)C1CCCC1 | 11 | 20 | 64 | 12 | 131 | – | – | – |
| CC1(C)C(C(=O)c2cn(CCN3CCCCC3)c3ccccc23)C1(C)C | 2.3 | 56 | 93 | 242 | 556 | – | – | – |
| CC1(C(=O)c2cn(CCN3CCOCC3)c3ccccc23)CC1(Cl)Cl (stereo not drawn) | > 1000 | 716 | 33 | – | > 10000 | – | < 6 | – |
| CC1(C)C(C(=O)c2cn(CCN3CCCCCC3)c3ccccc23)C1(C)C | 26 | 1020 | 49 | 30 | 790 | – | – | – |
| CN1CCCC1CCn1cc(C(=O)C2C(C)(C)C2(C)C)c2ccccc21 (stereo not drawn) | > 1000 | – | – | – | > 10000 | – | < 6 | – |
| CC1(C)C(C(=O)c2cn(Cc3ccccc3)c3ccccc23)C1(C)C | 8.2 | 93 | 59 | 26 | 210 | – | – | – |
| CC1(C)C(C(=O)c2cn(CCc3ccncc3)c3ccccc23)C1(C)C | 31 | 162 | 100 | 71 | 2200 | – | – | – |
| CC1(C)C(C(=O)c2cn(CCc3nsc(Cl)n3)c3ccccc23)C1(C)C | 8.3 | 109 | 97 | 506 | 4200 | – | – | – |
| CN(C)CCn1cc(C(=O)C2C(C)(C)C2(C)C)c2ccccc21 | 1.9 | 35 | 105 | > 5260 | > 10000 | – | – | – |
| CC[C@H]1CC[C@H](C(=O)c2cn(CCN3CCOCC3)c3ccccc23)CC1 | 16 | 85 | 59 | 39 | 616 | – | – | – |
| CC1(C)C(C(=O)c2cn(CCC(N)=O)c3ccccc23)C1(C)C | 220 | 294 | 107 | – | > 10000 | – | – | – |
| CN1CCC(CCn2cc(C(=O)C3C(C)(C)C3(C)C)c3ccccc32)CC1 | > 1000 | – | – | – | > 10000 | – | < 6 | – |
| O=C(c1cn(CCN2CCOCC2)c2ccccc12)C1CCCC1 | – | 819 | 35 | – | > 10000 | > 1000 | – | > 1000 |
| CC1(C)C(C(=O)c2cn(CCCN3CCOCC3)c3ccccc23)C1(C)C | > 1000 | 1520 | 56 | – | > 10000 | – | < 6 | – |
| CC1(C)C(C(=O)c2cn(CCN)c3ccccc23)C1(C)C | > 1000 | > 10000 | – | – | > 10000 | – | < 6 | – |
| O=C(c1cn(CCN2CCOCC2)c2ccccc12)C1CCC1 | – | > 10000 | – | – | > 10000 | > 1000 | – | > 1000 |
